Data from ChEMBL document CHEMBL1165950, “Design and synthesis of new potent anticancer pyrazoles with high FLT3 kinase inhibitory selectivity” (Bioorg Med Chem, 2010).

Experiments:
Type in all cases: functional
[1] = system: SK-MEL-5; assay: Cytotoxicity against human SK-MEL-5 cells assessed as cell growth at 100 nM after 48 hrs by sulforhodamine B assay; conditions: SK-MEL-5, 48 h, read-out: Activity
[2] = system: SK-MEL-5; assay: Cytotoxicity against human SK-MEL-5 cells assessed as cell growth at 10 uM; conditions: read-out: Activity
Summary of the method: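 NCI-60 screen: cells grown in RPMI 1640 with 5% FBS and 2 mM L-glutamine, plated at 5000–40,000 cells/well according to doubling time, and preincubated 24 h at 37 °C, 5% CO2. The single 10 µM dose (DMSO stock) was added, then incubated 48 h. Cells were TCA-fixed and stained with 0.4% SRB, read at 515 nm, and growth % calculated against time-zero and control plates.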

[3] = system: HCT-15; assay: Cytotoxicity against human HCT15 cells assessed as cell growth at 10 uM after 48 hrs by sulforhodamine B assay; conditions: HCT-15, 48 h, read-out: Activity
[4] = system: BT-549; assay: Growth inhibition of human BT549 cells after 48 hrs by sulforhodamine B assay; conditions: BT-549, 48 h; for CC50: read-out: LC50 (the source's name)
Summary of the method: (§1)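 NCI five-dose SRB assay in RPMI 1640 with 5% FBS and 2 mM L-glutamine. Cells were preincubated 24 h, then exposed 48 h at 37 °C to five concentrations (10-fold or half-log serial dilutions from DMSO stocks). TCA fixation, SRB staining, and absorbance at 515 nm followed. IC50 was taken where [(Ti−Tz)/(C−Tz)]×100 = 50, with Tz as time-zero cell density.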

[5] = system: UACC-62; assay: Cytotoxicity against human UACC62 cells assessed as cell growth at 100 nM after 48 hrs by sulforhodamine B assay; conditions: UACC-62, 48 h, read-out: Activity
[6] = system: U-251; assay: Cytotoxicity against human U251 cells assessed as cell growth at 0.001 uM after 48 hrs by sulforhodamine B assay; conditions: U-251, 48 h, read-out: Activity
[7] = system: M14; assay: Cytotoxicity against human M14 cells assessed as cell growth at 1 uM after 48 hrs by sulforhodamine B assay; conditions: M14, 48 h, read-out: Activity
[8] = system: T47D; assay: Cytotoxicity against human T47D cells assessed as cell growth at 100 nM after 48 hrs by sulforhodamine B assay; conditions: read-out: Activity
[9] = system: UACC-62; assay: Cytotoxicity against human UACC62 cells assessed as cell growth at 0.01 uM after 48 hrs by sulforhodamine B assay; conditions: UACC-62, 48 h, read-out: Activity
[10] = Growth inhibition of human Hs 578T cells after 48 hrs by sulforhodamine B assay; conditions: for CC50: read-out: LC50 (the source's name)
Summary of the method: (§2)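 NCI 60-cell screen, five-dose mode. Cells grown in RPMI 1640 with 5% FBS and 2 mM L-glutamine and plated at 5000-40,000 cells/well according to doubling time. After 24 h preincubation, a Tz plate was TCA-fixed. Five concentrations (10-fold or 1/2 log dilutions) were applied for 48 h at 37 °C. SRB staining read at 515 nm. IC50 taken from [(Ti-Tz)/(C-Tz)]×100 = 50.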

[11] = system: LOX IMVI; assay: Cytotoxicity against human LOXIMVI cells assessed as cell growth at 100 nM after 48 hrs by sulforhodamine B assay; conditions: read-out: Activity
[12] = system: T47D; assay: Growth inhibition of human T47D cells after 48 hrs by sulforhodamine B assay; summary of the method: as §2
[13] = system: HCT-116; assay: Cytotoxicity against human HCT116 cells assessed as cell growth at 0.01 uM after 48 hrs by sulforhodamine B assay; conditions: HCT-116, 48 h, read-out: Activity
[14] = system: ACHN; assay: Cytotoxicity against human ACHN cells assessed as cell growth at 10 uM; conditions: read-out: Activity
Summary of the method: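 Single-dose NCI-60 screen at 10 µM. Cells were grown in RPMI 1640 with 5% FBS and 2 mM L-glutamine, then treated for 48 h at 37 °C. Protein was measured by SRB staining with absorbance at 515 nm. Percentage growth was recorded, and inhibition percentage was calculated as 100 minus growth percentage.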

[15] = system: M14; assay: Cytotoxicity against human M14 cells assessed as cell growth at 10 uM after 48 hrs by sulforhodamine B assay; conditions: M14, 48 h, read-out: Activity
[16] = system: HOP-92; assay: Cytotoxicity against human HOP92 cells assessed as cell growth at 100 nM after 48 hrs by sulforhodamine B assay; conditions: HOP-92, 48 h, read-out: Activity
[17] = system: CCRF-CEM; assay: Cytotoxicity against human CCRF-CEM cells assessed as cell growth at 10 uM after 48 hrs by sulforhodamine B assay; conditions: read-out: Activity
Summary of the method: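 NCI-60 five-dose screen. Cells were grown in RPMI 1640 with 5% FBS and 2 mM L-glutamine, plated at 5000–40,000 cells/well and preincubated for 24 h. Time-zero plates were TCA-fixed. DMSO-solubilized drug was added at five concentrations (10-fold or ½-log serial dilutions) for 48 h at 37 °C, 5% CO2. Cells were TCA-fixed, stained with 0.4% SRB and read at 515 nm. Percent growth used time-zero, control and test absorbances.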

[18] = system: SK-MEL-2; assay: Cytotoxicity against human SK-MEL-2 cells assessed as cell growth at 10 uM after 48 hrs by sulforhodamine B assay; conditions: SK-MEL-2, 48 h, read-out: Activity
[19] = system: HOP-62; assay: Cytotoxicity against human HOP62 cells assessed as cell growth at 100 nM after 48 hrs by sulforhodamine B assay; conditions: HOP-62, 48 h, read-out: Activity
[20] = system: TK-10; assay: Cytotoxicity against human TK10 cells assessed as cell growth at 1 uM after 48 hrs by sulforhodamine B assay; conditions: TK-10, 48 h, read-out: Activity
[21] = system: Malme-3M; assay: Cytotoxicity against human MALME-3M cells assessed as cell growth at 0.01 uM after 48 hrs by sulforhodamine B assay; conditions: read-out: Activity
[22] = system: SNB-19; assay: Cytotoxicity against human SNB19 cells assessed as cell growth at 0.001 uM after 48 hrs by sulforhodamine B assay; conditions: SNB-19, 48 h, read-out: Activity
[23] = system: M14; assay: Cytotoxicity against human M14 cells assessed as cell growth at 0.001 uM after 48 hrs by sulforhodamine B assay; conditions: M14, 48 h, read-out: Activity
[24] = system: HOP-62; assay: Cytotoxicity against human HOP62 cells assessed as cell growth at 0.01 uM after 48 hrs by sulforhodamine B assay; conditions: HOP-62, 48 h, read-out: Activity
[25] = system: SF-539; assay: Cytotoxicity against human SF539 cells assessed as cell growth at 0.01 uM after 48 hrs by sulforhodamine B assay; conditions: SF-539, 48 h, read-out: Activity
[26] = system: RXF 393; assay: Cytotoxicity against human RXF393 cells assessed as cell growth at 0.01 uM after 48 hrs by sulforhodamine B assay; conditions: RXF 393, 48 h, read-out: Activity
[27] = system: MOLT-4; assay: Cytotoxicity against human MOLT4 cells assessed as cell growth at 0.001 uM after 48 hrs by sulforhodamine B assay; conditions: MOLT-4, 48 h, read-out: Activity
[28] = system: SNB-75; assay: Cytotoxicity against human SNB75 cells assessed as cell growth at 0.001 uM after 48 hrs by sulforhodamine B assay; conditions: SNB-75, 48 h, read-out: Activity
[29] = system: ACHN; assay: Growth inhibition of human ACHN cells after 48 hrs by sulforhodamine B assay; summary of the method: as §1

SMILES	growth at 0.1 µM [1]	growth at 10 µM [2]	growth at 10 µM [3]	GI50 [4]	TGI [4]	CC50 [4]	growth at 0.1 µM [5]	growth at 0.001 µM [6]	growth at 1 µM [7]	growth at 0.1 µM [8]	growth at 0.01 µM [9]	GI50 [10]	TGI [10]	CC50 [10]	growth at 0.1 µM [11]	GI50 [12]	LC50 [12]	TGI [12]	growth at 0.01 µM [13]	growth at 10 µM [14]	other results
Cc1cc(O)cc(-c2nn(CC#N)cc2-c2ccnc(-c3ccc(Oc4ccccc4)cc3)c2)c1	94%	64.3%	-73%	2.66 µM	11.2 µM	43.1 µM	84%	97%	-96%	84%	84%	2.02 µM	6.08 µM	> 100 µM	103%	2.04 µM	39.1 µM	5.81 µM	94%	37.6%	growth at 10 µM [15]: -94%; growth at 0.1 µM [16]: 70%; growth at 10 µM [17]: 14%; growth at 10 µM [18]: -81%; growth at 0.1 µM [19]: 101%; growth at 1 µM [20]: 19%; growth at 0.01 µM [21]: 77%; growth at 0.001 µM [22]: 101%; growth at 0.001 µM [23]: 95%; growth at 0.01 µM [24]: 108%; growth at 0.01 µM [25]: 88%; growth at 0.01 µM [26]: 90%; growth at 0.001 µM [27]: 99%; growth at 0.001 µM [28]: 86%; GI50 [29]: 2.84 µM; LC50 (concentration giving 50% net cell kill) [29]: 33.8 µM; TGI [29]: 9.14 µM
Cc1cc(O)cc(-c2nn(CC#N)cc2-c2ccnc(-c3ccc(N(C)C)cc3)c2)c1	82%	-16.3%	-39%	2.77 µM	12.1 µM	> 100 µM	87%	101%	-39%	82%	96%	2.13 µM	7 µM	> 100 µM	101%	2.59 µM	> 100 µM	12.4 µM	98%	31.2%	growth at 10 µM [15]: -75%; growth at 0.1 µM [16]: 73%; growth at 10 µM [17]: 7%; growth at 10 µM [18]: -46%; growth at 0.1 µM [19]: 80%; growth at 1 µM [20]: 44%; growth at 0.01 µM [21]: 92%; growth at 0.001 µM [22]: 96%; growth at 0.001 µM [23]: 96%; growth at 0.01 µM [24]: 89%; growth at 0.01 µM [25]: 92%; growth at 0.01 µM [26]: 104%; growth at 0.001 µM [27]: 100%; growth at 0.001 µM [28]: 83%; GI50 [29]: 3.73 µM; LC50 (concentration giving 50% net cell kill) [29]: > 100 µM; TGI [29]: 23.7 µM
COc1cc(C)cc(-c2nn(CC#N)cc2-c2ccnc(-c3ccc(N(C)C)cc3)c2)c1	-22%	2.26%	-20%	1.62 µM	7.33 µM	> 100 µM	18%	94%	-7%	24%	86%	0.264 µM	0.695 µM	> 100 µM	39%	0.475 µM	> 100 µM	17.3 µM	97%	16%	growth at 10 µM [15]: -16%; growth at 0.1 µM [16]: 35%; growth at 10 µM [17]: 10%; growth at 10 µM [18]: -12%; growth at 0.1 µM [19]: 16%; growth at 1 µM [20]: 29%; growth at 0.01 µM [21]: 91%; growth at 0.001 µM [22]: 102%; growth at 0.001 µM [23]: 96%; growth at 0.01 µM [24]: 99%; growth at 0.01 µM [25]: 107%; growth at 0.01 µM [26]: 103%; growth at 0.001 µM [27]: 102%; growth at 0.001 µM [28]: 95%; GI50 [29]: 0.499 µM; LC50 (concentration giving 50% net cell kill) [29]: > 100 µM; TGI [29]: 12.4 µM
